For orientation: ΔTm means the shift of the melting midpoint relative to a reference. The term IC50 denotes the concentration needed to halve the response being measured.

Active and inactive are the calls of the source. The rule behind the calls is not given here.

Data set [1] relates to SW-620. In words: Induction of cell cycle arrest on human SW620 cells assessed as accumulation at subG1 phase at 50 uM after 48 hrs by propidium iodide staining based flow cytometry (reference value: 12.1 +/- 0.3%). Type of data set: functional. Conditions: in the assay text read “after 24 hrs” for “after 48 hrs”. An outline of the steps: (§1)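 HepG2 or SW620 cells were seeded at 25000 per well. After 24 h they were treated, then harvested 24 or 48 h later. Attached cells were trypsinized, pooled with floating cells, PBS-washed and fixed in 70% ethanol. Cells were stained with PI 1 µg/mL plus RNase A 0.2 µg/mL, and 10 000 events were acquired by flow cytometry. Phase percentages come from DNA histograms, in duplicate, with ANOVA at p < 0.05.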
A general note: A flow cytometer gives signals particle by particle.

Data set [2] relates to Calf thymus DNA. In words: Binding affinity to calf thymus DNA assessed as change in melting temperature at drug/ base pair ratio of 0.25 by spectrophotometry. Type of data set: nucleic-acid assay. Conditions: Bos taurus. A digest of the protocol: (§2)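 CT-DNA absorbance followed at 260 nm from 20 to 100 °C, rising 1 °C per min, in BPE buffer, with or without compound at drug/base-pair ratio 0.25 or 0.5. Tm taken as midpoint of the hyperchromic transition from first-derivative plots. ΔTm is Tm with compound minus Tm of DNA alone.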

Data set [3] concerns Calf thymus DNA. In words: Binding affinity to calf thymus DNA assessed as change in melting temperature at drug/ base pair ratio of 0.5 by spectrophotometry. Type of data set: nucleic-acid assay. Conditions: Bos taurus. A digest of the protocol: as §2
Data set [4] concerns SW-620. In words: Induction of cell cycle arrest on human SW620 cells assessed as accumulation at G1 phase at 20 uM after 48 hrs by propidium iodide staining based flow cytometry (reference value: 38.1 +/- 1.1%). Type of data set: functional. Conditions: in the assay text read “after 24 hrs” for “after 48 hrs”. A digest of the protocol:
as §1

Data set [5] relates to SW-620. In words: Induction of cell cycle arrest on human SW620 cells assessed as accumulation at S phase at 20 uM after 48 hrs by propidium iodide staining based flow cytometry (reference value: 39.4 +/- 0.2%). Conditions: in the assay text read “after 24 hrs” for “after 48 hrs”. It counts as functional. An outline of the steps:
as §1

Data set [6] concerns Nucleic Acid. In words: Induction of DNA intercalation in supercoiled pUC19 DNA in presence of human topoisomerase 1 assessed as effect on topoisomerase 1-mediated DNA relaxation at 5 to 50 uM by agarose gel electrophoresis. Type of data set: nucleic-acid assay. The following applies: Escherichia coli. A digest of the protocol: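 Supercoiled pUC19 incubated with human topoisomerase I and graded compound concentrations. Stopped with SDS/proteinase K. DNA forms resolved on 1% agarose in TBE, 2 h at 120 V, stained post-run with ethidium bromide and viewed under UV. Camptothecin was the topo I poison control.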

The test system of data set [7] is MCF7. In words: Antiproliferative activity against human MCF7 cells assessed as inhibition of cell proliferation after 72 hrs by MTT assay. Type of data set: functional, cell-based. A digest of the protocol: (§3)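 Cells grown as monolayers in DMEM with 10% FBS, 2 mM L-glutamine, penicillin/streptomycin, 37 °C, 5% CO2. Seeded at 5000/well on day 0. Compounds added after 24 h as five serial dilutions (0,01 to 100 µM), DMSO ≤0.1%, then 72 h. MTT read-out converted to percentage growth. IC50 by linear regression; quadruplicates in three experiments.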
(Formazan colour is commonly taken as a measure of viable cells.)

Data set [8] has as its system HepG2. In words: Antiproliferative activity against human HepG2 cells assessed as inhibition of cell proliferation after 72 hrs by MTT assay. It counts as functional, cell-based. An outline of the steps: as §3
The test system of data set [9] is SW-620. In words: Induction of cell cycle arrest on human SW620 cells assessed as accumulation at G2/M phase at 50 uM after 48 hrs by propidium iodide staining based flow cytometry (reference value: 22.5 +/- 0.9%). Conditions: in the assay text read “after 24 hrs” for “after 48 hrs”. Type of data set: functional. A digest of the protocol: as §1
For data set [10], the system named is SW-620. In words: Induction of cell cycle arrest on human SW620 cells assessed as accumulation at S phase at 50 uM after 48 hrs by propidium iodide staining based flow cytometry (reference value: 39.4 +/- 0.2%). It counts as functional. Conditions: in the assay text read “after 24 hrs” for “after 48 hrs”. An outline of the steps: as §1
Data set [11] relates to BJ. In words: Antiproliferative activity against human BJ cells assessed as inhibition of cell proliferation after 72 hrs by MTT assay. Type of data set: cell-based. The following applies: 72 h. An outline of the steps: as §3
The test system of data set [12] is SW-620. In words: Induction of apoptosis in human SW620 cells assessed as enlarged cells level at 50 uM after 24 hrs by Annexin V-Fluos staining based fluorescent microscopy. Type of data set: functional, cell-based. A digest of the protocol:
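Cells seeded on chamber slides at 4000 per well and treated 24 h (HepG2 at 25 or 50 µM; SW620 at 50 µM). Incubated 15 min with Annexin V-Fluos reagent plus propidium iodide, washed in PBS, and examined by fluorescence microscopy for morphology and labelling.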

The subject of data set [13] is HeLa. In words: Antiproliferative activity against human HeLa cells assessed as inhibition of cell proliferation after 72 hrs by MTT assay. Type of data set: functional, cell-based. An outline of the steps:
as §3

Data set [14] relates to SW-620. In words: Induction of cell cycle arrest on human SW620 cells assessed as accumulation at G2/M phase at 20 uM after 48 hrs by propidium iodide staining based flow cytometry (reference value: 22.5 +/- 0.9%). Type of data set: functional. Conditions: in the assay text read “after 24 hrs” for “after 48 hrs”. An outline of the steps:
as §1

Data set [15] has as its system SW-620. In words: Induction of cell cycle arrest on human SW620 cells assessed as accumulation at subG1 phase at 20 uM after 48 hrs by propidium iodide staining based flow cytometry (reference value: 12.1 +/- 0.3%). The following applies: in the assay text read “after 24 hrs” for “after 48 hrs”. Type of data set: functional. An outline of the steps:
as §1

In data set [16] the test system is SW-620. In words: Induction of cell cycle arrest on human SW620 cells assessed as accumulation at G1 phase at 50 uM after 48 hrs by propidium iodide staining based flow cytometry (reference value: 38.1 +/- 1.1%). It counts as functional. The following applies: in the assay text read “after 24 hrs” for “after 48 hrs”. An outline of the steps: as §1
Data set [17] has as its system Calf thymus DNA. In words: Binding affinity to calf thymus DNA at 50 uM circular dichroism spectroscopy. Type of data set: nucleic-acid assay. Conditions: Bos taurus. A digest of the protocol:
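CD spectra recorded from 480 to 230 nm, 10 mm path, 20 °C, in BPE buffer. CT-DNA (50 µM) incubated with compound rising from 1 to 60 µM or to 80 µM. Compound without DNA served as the control for intrinsic CD.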
A general note: Circular dichroism is widely used to follow secondary structure.

Data set [18] is described as follows: (§4) Antiproliferative activity against human SW620 cells assessed as inhibition of cell proliferation after 72 hrs by MTT assay. It counts as functional, cell-based, SW-620. Conditions: Homo sapiens, SW-620, 72 h. A digest of the protocol:
as §3

Data set [19] relates to SW-620. The data set is described as §4. Type of data set: functional, cell-based. An outline of the steps: as §3
For data set [20], the target named is T1, DNA topoisomerase 1 (Homo sapiens) (UniProt P11387).
T1 sequence (whole entry): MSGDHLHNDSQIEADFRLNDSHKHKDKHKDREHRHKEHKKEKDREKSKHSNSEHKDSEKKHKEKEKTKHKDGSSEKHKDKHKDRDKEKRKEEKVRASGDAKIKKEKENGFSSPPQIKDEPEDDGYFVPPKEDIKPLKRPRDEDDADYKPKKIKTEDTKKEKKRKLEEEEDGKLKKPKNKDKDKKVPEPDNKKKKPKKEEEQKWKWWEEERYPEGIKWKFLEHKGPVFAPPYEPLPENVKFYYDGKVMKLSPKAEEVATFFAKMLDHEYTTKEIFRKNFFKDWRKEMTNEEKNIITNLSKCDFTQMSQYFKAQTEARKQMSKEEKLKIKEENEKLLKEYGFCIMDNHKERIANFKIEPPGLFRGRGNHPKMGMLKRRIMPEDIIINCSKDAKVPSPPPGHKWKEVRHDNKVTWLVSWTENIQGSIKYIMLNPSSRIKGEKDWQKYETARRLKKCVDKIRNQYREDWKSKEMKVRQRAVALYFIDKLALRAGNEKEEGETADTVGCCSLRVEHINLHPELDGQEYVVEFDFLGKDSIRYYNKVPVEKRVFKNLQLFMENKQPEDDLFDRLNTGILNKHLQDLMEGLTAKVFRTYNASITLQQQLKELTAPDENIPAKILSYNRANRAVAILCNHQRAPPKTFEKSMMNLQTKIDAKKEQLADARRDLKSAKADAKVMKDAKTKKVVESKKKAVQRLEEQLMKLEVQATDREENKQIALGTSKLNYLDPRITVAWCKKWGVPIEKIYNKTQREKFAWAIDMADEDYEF
In words: Inhibition of human topoisomerase 1 assessed as topoisomerase poison activity by measuring generation of open circular DNA using supercoiled pUC19 DNA at 5 to 50 uM by agarose gel electrophoresis. An outline of the steps: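 Supercoiled pUC19 plasmid was incubated with human topoisomerase I and graded compound concentrations. Reactions were stopped with SDS and proteinase K. DNA forms were resolved on 1% agarose in TBE (2 h, 120 V), post-stained with ethidium bromide and photographed under UV. Poisoning was read as appearance of nicked DNA, with camptothecin as the positive control.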

Take `Cl.c1ccc2c(c1)CN(c1ccc(C3=NCCN3)nc1)/C2=N/c1ccc(C2=NCCN2)nc1`: the Activity in data set [1] is on record as 7.8%; in [4], 19.6%; in data set [5], 40.4%; in data set [9], 41.7%; in [10], 36.2%; in data set [14], 40%. For the same compound, the results for the Activity in [15] and in [16] were 7.5% and 22.1%, respectively. The values for the ΔTm in data set [2] and in data set [3] were 12.2 °C and 17.3 °C, respectively. Further, the outcome in [6], in data set [12] and in data set [17] was Active. Further, the inhibition entry in [7], in data set [8], in [13] and in [19] was “Dose-dependent effect” throughout. In addition, the IC50 turned out to be 3.76 µM in data set [7] (Homo sapiens, MCF7, 72 h); 20.5 µM in [8] (HepG2, 72 h); 4.26 µM in data set [11] (Homo sapiens, BJ); 6.25 µM in [13] (Homo sapiens, HeLa, 72 h); 5.26 µM in data set [18]. In addition, in data set [11] (human, bj), the “inhibition (INH)” value is “Dose-dependent effect”. Further, in [20], the inhibition result is “inactive”.

Source of the values: ChEMBL document CHEMBL3352181, “Novel phenyl and pyridyl substituted derivatives of isoindolines: Synthesis, antitumor activity and DNA binding features” (Eur J Med Chem, 2014).
